In paper PMC10694825 (The journal of physical chemistry. B, 2023):
Where a chain is given by its changes, count along the chain named. Like-named read-outs stand apart in the source and are kept apart here.

What was measured:
[1] = target: T1, PTP1B (Homo sapiens, UniProt P18031); settings: cited from earlier work; for selectivity: inhibits PTP1B more potently than TCPTP (fold): PTP1B over TCPTP
T1 sequence (P18031 1-321): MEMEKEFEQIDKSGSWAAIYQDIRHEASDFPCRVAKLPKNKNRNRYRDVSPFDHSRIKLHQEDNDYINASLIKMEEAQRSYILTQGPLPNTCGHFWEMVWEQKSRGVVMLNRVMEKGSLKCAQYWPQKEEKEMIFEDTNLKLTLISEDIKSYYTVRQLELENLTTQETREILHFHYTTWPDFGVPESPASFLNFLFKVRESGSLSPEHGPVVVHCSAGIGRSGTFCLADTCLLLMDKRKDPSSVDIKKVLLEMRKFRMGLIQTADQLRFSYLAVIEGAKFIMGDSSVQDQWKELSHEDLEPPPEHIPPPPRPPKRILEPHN

[2] = target: T2, TCPTP K280M (Homo sapiens, UniProt P17706, K280M); assay: pNPP enzyme kinetics, K280M variant; format: biochemical; settings: TCPTP K280M vs wild type
T2 sequence (P17706 1-317 K280M): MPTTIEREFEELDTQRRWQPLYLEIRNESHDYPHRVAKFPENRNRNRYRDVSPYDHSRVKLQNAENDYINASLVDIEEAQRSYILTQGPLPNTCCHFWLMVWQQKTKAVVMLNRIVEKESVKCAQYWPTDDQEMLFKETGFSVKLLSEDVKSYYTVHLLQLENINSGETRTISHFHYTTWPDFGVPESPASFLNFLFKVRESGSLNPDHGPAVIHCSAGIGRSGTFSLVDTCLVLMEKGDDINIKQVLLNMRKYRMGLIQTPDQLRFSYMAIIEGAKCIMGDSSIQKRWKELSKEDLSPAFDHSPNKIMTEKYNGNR
Method in brief: (§1)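 Catalytic-domain constructs (PTP1B 1–351, TCPTP 1–317), with mutations made by Gibson assembly, expressed in E. coli BL21(DE3) and purified by Ni-affinity then anion exchange. Enzyme at 50 nM with 50 μg/mL BSA and test compound (0.5–500 μM) in 50 mM HEPES pH 7.3 with 10% DMSO, preincubated 1 h at 22 °C. Started with 20 mM pNPP; A405 read every 30 s for 8 min. IC50 from a Hill fit of initial rates.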

[3] = target: T3, TCPTP R288Q (Homo sapiens, UniProt P17706, R288Q); assay: pNPP enzyme kinetics, R288Q variant; format: biochemical; settings: TCPTP R288Q vs wild type
T3 sequence (P17706 1-317 R288Q): T2 sequence (P17706 1-317 K280M) with M280K, R288Q
Method in brief: as §1

[4] = target: T4, TCPTP (Homo sapiens, UniProt P17706); assay: pNPP enzyme kinetics, inhibition by amorphadiene; format: biochemical; settings: read-out: IC50 for TCPTP; wild type, pNPP substrate, this study
T4 sequence (P17706 1-317): T2 sequence (P17706 1-317 K280M) with M280K
Method in brief: (§2)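 Truncated enzymes (PTP1B 1–351, TCPTP 1–317) expressed in E. coli BL21(DE3), purified by Ni-affinity and anion-exchange. Reactions held 50 nM enzyme, 50 μg/mL BSA and terpenoid at 0.5–500 μM in 50 mM HEPES pH 7.3 with 10% DMSO for 1 h at 22 °C. 20 mM pNPP started the reaction; A405 read every 30 s over 8 min. Initial rates came from a standard curve, and IC50 from a Hill-equation fit. Selectivity was taken as the TCPTP/PTP1B IC50 ratio.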

[5] = target: T5, PTP1B Q290R (Homo sapiens, UniProt P18031, Q290R); assay: pNPP enzyme kinetics, Q290R variant; format: biochemical; settings: PTP1B Q290R vs wild type
T5 sequence (P18031 1-321 Q290R): T1 sequence (P18031 1-321) with Q290R
Method in brief: as §1

[6] = target: T6, PTP1B L158F (Homo sapiens, UniProt P18031, L158F); assay: pNPP enzyme kinetics, L158F variant; format: biochemical; settings: PTP1B L158F vs wild type
T6 sequence (P18031 1-321 L158F): T1 sequence (P18031 1-321) with L158F

[7] = target: T1, PTP1B; assay: pNPP enzyme kinetics, inhibition by amorphadiene; format: biochemical; settings: this study
Method in brief: as §2

[8] = target: T7, PTP1B M282K (Homo sapiens, UniProt P18031, M282K); assay: pNPP enzyme kinetics, M282K variant; format: biochemical; settings: PTP1B M282K vs wild type
T7 sequence (P18031 1-321 M282K): T1 sequence (P18031 1-321) with M282K
Method in brief: as §1

[9] = target: T1, PTP1B; settings: MD simulation, cited from earlier work
[10] = target: T4, TCPTP; settings: read-out: IC50 for TCPTP; previously reported; cited from earlier work
[11] = target: T8, TCPTP L158F (Homo sapiens, UniProt P17706, L158F); assay: pNPP enzyme kinetics, L158F variant; format: biochemical; settings: TCPTP L158F vs wild type
T8 sequence (P17706 1-317 L158F): T2 sequence (P17706 1-317 K280M) with L158F, M280K

Row | SMILES | selectivity: inhibits PTP1B more potently than TCPTP (fold) [1] | effect of mutation on IC50 [2] | effect of mutation on IC50 [3] | IC50 [4] | effect of mutation on potency (IC50) [5] | IC50 of L158F mutant compared with wild type [6] | IC50 ([7]; read-out: IC50 for PTP1B, wild type, pNPP substrate) | IC50 ratio (TCPTP/PTP1B), metric for selectivity [7] | effect of mutation on potency (IC50) [8] | occupancy of the β site (loc4), observed trajectories ([9]; PTP1B with disordered α7 helix) | occupancy of the β site (loc4), observed trajectories ([9]; PTP1B with truncated α7 helix) | IC50 [10] | IC50 of L158F mutant compared with wild type [11] | IC50 ratio (TCPTP/PTP1B), metric for selectivity ([1]; previously reported) | IC50 ([1]; read-out: IC50 for PTP1B, previously reported)
1 | CC(C)=CCC=C(C)C1CC=C(C)CC1 (stereo not drawn) [AB, α-bisabolene] | 5–8 × | – | – | – | – | – | – | – | – | – | – | – | – | – | –
2 | C=C(C)[C@@H]1CC[C@@H](C)[C@@H]2CCC(C)=C[C@@H]21 [AD, amorphadiene] | 5–8 × | no effect on the IC50 | no effect on the IC50 | 27 ± 11.2 µM | reduced potency | indistinguishable between wild-type and mutant enzymes | 7.7 ± 2.4 µM | 3.5 ± 1.8 | reduced potency | 0% | 88% | 349 ± 77 µM | indistinguishable between wild-type and mutant enzymes | 6.6 ± 1.8 | 53 ± 8 µM
